# Reference: the M2OR odorant receptor database
# Assays:
# Conditions in all cases: stereoisomer not certain
# [1] = tested on: T1, A0A140T8K0
# T1 sequence (whole entry): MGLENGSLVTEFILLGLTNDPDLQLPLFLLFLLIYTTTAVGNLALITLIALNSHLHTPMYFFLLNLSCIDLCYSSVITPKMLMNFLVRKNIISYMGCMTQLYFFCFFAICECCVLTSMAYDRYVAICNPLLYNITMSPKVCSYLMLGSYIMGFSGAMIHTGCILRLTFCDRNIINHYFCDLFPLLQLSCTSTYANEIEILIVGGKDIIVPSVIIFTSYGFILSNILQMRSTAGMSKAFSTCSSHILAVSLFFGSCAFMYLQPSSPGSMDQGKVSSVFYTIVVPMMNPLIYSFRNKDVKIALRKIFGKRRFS
# In short: (§1)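 Values were gathered from published papers (main text and supplementary material), with extra details requested from the original authors when needed, and checked for typos and inconsistencies. Each receptor–molecule pair is called responsive (active) if the original authors judged the measured signal statistically different from baseline, and non-responsive (inactive) otherwise. Assay methods varied by source, often transient mammalian cell-line luciferase assays. Recorded details include cell line, G-protein, co-transfected protein and tags.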
# [2] = tested on: T2, A0A140T8K4
# T2 sequence (whole entry): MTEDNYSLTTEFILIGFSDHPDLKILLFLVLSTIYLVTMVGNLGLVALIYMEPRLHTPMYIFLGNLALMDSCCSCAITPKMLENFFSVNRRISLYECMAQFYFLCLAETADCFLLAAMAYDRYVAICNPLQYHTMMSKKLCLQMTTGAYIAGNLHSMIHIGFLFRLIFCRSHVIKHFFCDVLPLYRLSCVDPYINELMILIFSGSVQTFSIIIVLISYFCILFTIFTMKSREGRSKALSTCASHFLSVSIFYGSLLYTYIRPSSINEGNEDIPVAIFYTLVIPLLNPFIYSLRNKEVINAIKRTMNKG
# In short: as §1
# [3] = tested on: T3, A0A1L1SVG7
# T3 sequence (whole entry): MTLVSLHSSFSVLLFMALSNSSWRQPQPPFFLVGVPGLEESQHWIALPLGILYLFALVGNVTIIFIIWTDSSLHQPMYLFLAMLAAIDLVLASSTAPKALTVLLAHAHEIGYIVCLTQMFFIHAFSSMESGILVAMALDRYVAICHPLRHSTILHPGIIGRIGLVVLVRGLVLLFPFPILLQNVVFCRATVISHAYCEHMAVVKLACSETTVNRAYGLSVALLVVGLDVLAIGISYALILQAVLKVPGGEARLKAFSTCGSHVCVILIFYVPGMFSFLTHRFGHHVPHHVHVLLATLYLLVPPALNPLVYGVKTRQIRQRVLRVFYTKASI
# In short: as §1
# [4] = tested on: O10A2 H43R H207R K258T
# In short: as §1
# [5] = tested on: O10A3 C8G
# In short: as §1
# [6] = tested on: O10A6
# In short: as §1
# [7] = tested on: O10AD G65C
# In short: as §1
# [8] = tested on: O10D3 V134A R197K
# In short: as §1
# [9] = tested on: O10G4 L24P V195E
# In short: as §1
# [10] = tested on: O10G7 A18V P19Q G20A
# In short: as §1
# O10AD G65C, sequence (as listed by the source, stated change not applied): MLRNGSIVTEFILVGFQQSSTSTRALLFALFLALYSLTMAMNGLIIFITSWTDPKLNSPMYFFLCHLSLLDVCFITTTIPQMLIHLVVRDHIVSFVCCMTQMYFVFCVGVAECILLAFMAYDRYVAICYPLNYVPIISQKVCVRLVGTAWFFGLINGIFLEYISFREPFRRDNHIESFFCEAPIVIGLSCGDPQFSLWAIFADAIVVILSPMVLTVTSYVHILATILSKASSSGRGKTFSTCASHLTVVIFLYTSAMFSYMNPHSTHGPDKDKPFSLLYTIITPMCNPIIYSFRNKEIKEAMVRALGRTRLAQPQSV
# O10A3 C8G, sequence (as listed by the source): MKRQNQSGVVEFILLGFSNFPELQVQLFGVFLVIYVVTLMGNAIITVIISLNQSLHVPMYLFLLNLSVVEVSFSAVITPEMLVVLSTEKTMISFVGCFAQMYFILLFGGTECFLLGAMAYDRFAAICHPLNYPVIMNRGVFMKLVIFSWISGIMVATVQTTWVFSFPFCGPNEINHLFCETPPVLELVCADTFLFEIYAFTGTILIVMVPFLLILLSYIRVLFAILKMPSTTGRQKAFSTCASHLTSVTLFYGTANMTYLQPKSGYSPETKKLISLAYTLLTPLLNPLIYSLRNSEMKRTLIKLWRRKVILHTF
# O10A6, sequence (as listed by the source): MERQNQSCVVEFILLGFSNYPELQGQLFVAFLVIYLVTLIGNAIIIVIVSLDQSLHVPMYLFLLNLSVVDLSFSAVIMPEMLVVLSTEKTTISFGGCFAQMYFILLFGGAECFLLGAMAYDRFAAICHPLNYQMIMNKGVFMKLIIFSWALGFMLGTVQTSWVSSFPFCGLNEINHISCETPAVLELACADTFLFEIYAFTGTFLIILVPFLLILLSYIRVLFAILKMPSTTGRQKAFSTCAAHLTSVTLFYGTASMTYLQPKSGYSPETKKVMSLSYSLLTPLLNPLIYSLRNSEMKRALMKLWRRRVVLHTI
smiles,measurement,setting,value
CCCCC(Br)C(=O)O (centres undefined),odorant receptor agonist call,[1],inactive
CSSC,odorant receptor agonist call,[1],inactive
CCC1CCC(=O)O1 (centres undefined),odorant receptor agonist call,[2],inactive
same,odorant receptor agonist call,[3],inactive
O=c1cc(O)c2ccccc2o1,odorant receptor agonist call,[1],inactive
same,odorant receptor agonist call,[2],inactive
same,odorant receptor agonist call,[3],inactive
O=Cc1ccccc1,odorant receptor agonist call,[1],inactive
CCCCCCC(Br)C(=O)O (centres undefined),odorant receptor agonist call,[1],inactive
C=C(C)C1CC=C(C=O)CC1 (centres undefined),odorant receptor agonist call,[1],inactive
O=Cc1ccc2c(c1)OCO2,odorant receptor agonist call,[1],inactive
O=CC=Cc1ccccc1,odorant receptor agonist call,[1],inactive
C=CCOC(=O)Cc1ccccc1,odorant receptor agonist call,[1],inactive
same,odorant receptor agonist call,[2],inactive
same,odorant receptor agonist call,[3],inactive
same,odorant receptor agonist call,[4],inactive
same,odorant receptor agonist call,[5],inactive
same,odorant receptor agonist call,[6],inactive
same,odorant receptor agonist call,[7],inactive
same,odorant receptor agonist call,[8],inactive
same,odorant receptor agonist call,[9],inactive
same,odorant receptor agonist call,[10],inactive
CC(C=O)Cc1ccc2c(c1)OCO2 (centres undefined),odorant receptor agonist call,[1],inactive
COc1ccc(C=O)cc1,odorant receptor agonist call,[1],inactive
Oc1ccccc1Br,odorant receptor agonist call,[1],inactive
Cc1ccc(OC(=O)Cc2ccccc2)cc1,odorant receptor agonist call,[1],inactive
OCc1ccc2c(c1)OCO2,odorant receptor agonist call,[1],inactive
C=CCc1ccccc1,odorant receptor agonist call,[2],inactive
same,odorant receptor agonist call,[3],inactive
